One may read the Emax as the greatest response seen or fitted, relative to the assay's reference. The term IC50 denotes the point on the concentration scale where inhibition reaches its midpoint.

The structures appear in SMILES notation. Active and inactive are the calls of the source. No cut-off for these calls is given here.

In series [1] the test system is EPC. Description: Antiangiogenic activity in CD34-positive human EPC assessed as inhibition of tube formation on matrigel at 10 uM after 24 hrs by inverted phase-contrast microscopy. Format: functional, cell-based. The gist of the method: (§1)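 Human CD34+ EPCs (from PBMCs, MACS bead separation) maintained on 1% gelatin in MV2 medium with 20% FBS. Matrigel polymerized 30 min at 37 °C; 6 × 10^4 cells/well seeded in MV2 with 2% FBS plus compound, 24 h at 37 °C. Tube length measured in three random fields per well, expressed against DMSO control; IC50 derived from this.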

The subject of series [2] is RAW264.7. Description: Antiinflammatory activity in mouse RAW264.7 cells assessed as inhibition of LPS-stimulated nitric oxide production at 100 uM compound treated prior to LPS challenge by Griess assay. Format: functional. The gist of the method:
(§2)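 RAW264.7 grown to confluence (24 h, DMEM 10% FBS), then serum-free DMEM 4 h for quiescence. Compounds added before LPS (200 ng/mL). Nitrite in medium read spectrophotometrically by Griess reaction. Percent inhibition calculated versus vehicle plus LPS; Emax is inhibition at 100 μM, IC50 the concentration giving 50% of Emax; n = 4−6.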
For orientation: Nitrite, measured by Griess reagent, commonly stands in for NO production.

Series [3] is described as follows: Antiangiogenic activity in CD34-positive human EPC assessed as inhibition of tube formation on matrigel after 24 hrs by inverted phase-contrast microscopy. The series is classed as functional, cell-based. The gist of the method: as §1
Series [4] can be described thus: Cytotoxicity against CD34-positive human EPC at 20 uM after 24 hrs by LDH release assay. Format: cell-based. The gist of the method:
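EPCs seeded at 5 × 10^3 cells/well, treated 24 h in MV2 medium with 2% FBS containing compound at 20 μM. LDH release taken as medium LDH activity relative to cell-lysate LDH activity. Mean ± SEM of three independent experiments.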

Series [5] can be described thus: Cytotoxicity against mouse RAW264.7 cells assessed as cell viability by AlamarBlue assay. The series is classed as cell-based. Also noted: concentration or dose not given beside the values. The note with it: read-out: Activity. The gist of the method: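 RAW264.7 macrophages exposed to compounds at up to 100 μM under the NO-assay conditions; viability read by AlamarBlue.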
(Resazurin is reduced to fluorescent resorufin, in cell work by metabolically active cells.)

Series [6] concerns RAW264.7. Description: Antiinflammatory activity in mouse RAW264.7 cells assessed as inhibition of LPS-stimulated nitric oxide production compound treated prior to LPS challenge by Griess assay. Format: functional, cell-based. The gist of the method:
as §2

On to `CO[C@H]1[C@@H](OC(=O)/C=C/[C@H]2O[C@H]2C)CC[C@@]2(CO2)[C@@H]1[C@]1(C)O[C@H]1CC=C(C)C`, for which, in series [1], the inhibition entry was “Active”. The Emax at 100 µM in series [2] amounted to 100%. The IC50 in series [3] stood at 17.8 µM; in series [6], 8.8 µM. Further, in series [4], the Activity entry is on record as “Non-Toxic”. Further, the viability in series [5] turned out to be 98.7%.

As to `CC/C=C\[C@H](O)[C@H](O)C1=C(C)C(=O)[C@]2(O1)C(=O)N[C@@](OC)(C(=O)c1ccccc1)[C@H]2O`, the Emax at 100 µM in series [2] was determined as 67.2%. The IC50 in series [3] was more than 20 µM; in series [6], 62.5 µM. Further, in series [5], the viability amounted to 99.3%.

Take `N=C(NCCC[C@H](N)C(=O)O)N[N+](=O)[O-]` [NITROARGININE]: in series [2], the maximal response (Emax) at 100 µM amounted to 42.1%. Moreover, the viability in series [5] turned out to be 102%. Further, the IC50 in series [6] came to 144 µM.

For the compound `CC/C(O)=C/C=C(\O)C1=C(C)C(=O)[C@@]2(O1)C(=O)N[C@](OC)(C(=O)c1ccccc1)[C@H]2O`, the inhibition entry in series [1] was “Active”. For the same compound, the maximal response (Emax) at 100 µM in series [2] came out at 63.1%. Moreover, the 50% inhibitory concentration (IC50) was determined as 16.7 µM in series [3] and 57 µM in series [6]. Moreover, the Activity entry in series [4] is listed as “Non-Toxic”. Further, in series [5], the viability is 97.6%.

`CO[C@H]1[C@@H](OC(=O)/C=C/[C@@H](O)[C@H](C)O)CC[C@@](O)(CCl)[C@@H]1[C@]1(C)O[C@H]1CC=C(C)C`: the inhibition result in series [1] is “Active”. In addition, the Emax at 100 µM in series [2] was determined as 87.9%. In addition, the figures for the IC50 in series [3] and in series [6] were 8.1 µM and 19.3 µM, respectively. Besides, the Activity entry in series [4] is on record as “Non-Toxic”. The viability in series [5] is 99.2%.

For the compound `CC/C=C\[C@H](O)[C@H](O)C1=C(C)C(=O)[C@]2(O1)C(=O)N[C@@](OC)(C(=O)c1ccccc1)[C@@H]2O` [PSEUROTIN A], in series [2], the Emax at 100 µM turned out to be 38.8%. The IC50 is more than 20 µM in series [3] and more than 100 µM in series [6]. In addition, in series [5], the viability was determined as 103%.

For the compound `C=C1CC[C@H](OC(=O)/C=C/[C@@H](O)[C@H](C)O)[C@H](OC)[C@H]1[C@@]1(C)O[C@H]1CC=C(C)C`, in series [1], the inhibition entry was “Active”. In addition, the Emax at 100 µM in series [2] stood at 80.8%. Also, the results for the IC50 in series [3] and in series [6] were 19.2 µM and 35.4 µM, respectively. In addition, the Activity entry in series [4] is reported as “Non-Toxic”. The viability in series [5] is 93%.

As to `CO[C@H]1[C@@H](OC(=O)/C=C/[C@H]2O[C@@H]2C)CC[C@@]2(O)CO[C@@](C)(C(O)CC=C(C)C)[C@H]12` (stereo partly drawn), the inhibition entry in series [1] is “Active”. Moreover, the Emax at 100 µM in series [2] was 93.4%. Besides, the concentration for half-maximal inhibition (IC50) in series [3] stood at 16.2 µM; in series [6], 22.8 µM. Besides, in series [4], the Activity result is on record as “Non-Toxic”. In addition, the viability in series [5] came to 92.2%.

Take `CNC(=O)c1cc(Oc2ccc(NC(=O)Nc3ccc(Cl)c(C(F)(F)F)c3)cc2)ccn1` [SORAFENIB]: the IC50 in series [3] came to 3.6 µM.

On to `CO[C@H]1[C@@H](OC(=O)/C=C/[C@@H](O)[C@H](C)O)CC[C@@]2(CO2)[C@@H]1[C@@]1(C)O[C@H]1CC=C(C)C`, for which the maximal effect (Emax) at 100 µM in series [2] is 100%. The half-maximal inhibitory concentration (IC50) worked out at 18.4 µM in series [3] and 20.6 µM in series [6]. Further, in series [5], the viability was found to be 97.6%.

For `CC/C=C\[C@H](O)[C@H](O)C1=C(C)C(=O)[C@]2(O1)C(=O)N[C@](OC)(C(=O)c1ccccc1)[C@H]2O`, in series [2], the Emax at 100 µM was 78.2%. Further, the half-inhibitory concentration (IC50) was more than 20 µM in series [3] and 40.6 µM in series [6]. Also, the viability in series [5] turned out to be 100%.

`N=C(N)NN` [PIMAGEDINE]: in series [2], the maximal effect (Emax) at 100 µM was found to be 83.7%. Further, the viability in series [5] worked out at 99.2%. The IC50 in series [6] amounted to 24.7 µM.

Take `CO[C@H]1[C@@H](OC(=O)/C=C/[C@H]2O[C@H]2C)CC[C@@](O)(CCl)[C@@H]1[C@]1(C)O[C@H]1CC=C(C)C`: the Emax at 100 µM in series [2] turned out to be 100%. Moreover, the IC50 is more than 20 µM in series [3] and 13.5 µM in series [6]. In addition, the Activity result in series [4] is listed as “Non-Toxic”. Besides, the viability in series [5] worked out at 101%.
